Experimental data published in ChEMBL document CHEMBL1275331, “Discovery of a novel 5-HT(3) antagonist/5-HT(1A) agonist 3-amino-5,6,7,8-tetrahydro-2-{4-[4-(quinolin-2-yl)piperazin-1-yl]butyl}quinazolin-4(3H)-one (TZB-30878) as an orally bioavailable agent for irritable bowel syndrome” (J Med Chem, 2010).
pIC50, pKi: −log10 of the molar value. Calls of active or inactive are those of the source. The rule behind the calls is not given here.

Key:
[1] = Drug level in Sprague-Dawley rat brain at 3 mg/kg, po after 4 hrs by HPLC analysis; assay type: ADME, organism-based; design: dose 3 mg/kg, route oral; conditions: read-out: Drug uptake
Outline: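 Total compound concentration was measured in brain and blood at 2, 4 and 8 h after a single oral 3 mg/kg dose. Brain/blood ratio was also derived. Values are mean ± SD of three rats.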

Rattus norvegicus [2] = assay: Induction of 5HT1A receptor-mediated behavioral activity in rat assessed as appearance of flat body posture at 10 mg/kg, iv after 30 mins; assay type: functional, organism-based; design: dose 10 mg/kg
Outline: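 Rats were conditioned to test procedures over 2 weeks and acclimated to the test cage for 1 h. Vehicle was saline containing diluted HCl. Lower lip retraction and flat body posture were scored on a 0–3 scale at 5, 10, 20 and 30 min after dosing.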

Rattus norvegicus [3] = assay: […] activity in rat assessed as inhibition of 5HT-induced bradycardia at 10 ug/kg, iv by von Benzold-Jarisch reflex assay; assay type: functional
[4] = target: T1, Adrenergic receptor alpha-2 (Rattus norvegicus, UniProt P22086+P19328+P22909); assay: Inhibition of rat alpha2 adrenergic receptor
[5] = target: T2, 5-hydroxytryptamine receptor 1A (Homo sapiens, UniProt P08908); assay: Binding affinity to human 5HT1A receptor
T2 sequence (P08908 whole entry): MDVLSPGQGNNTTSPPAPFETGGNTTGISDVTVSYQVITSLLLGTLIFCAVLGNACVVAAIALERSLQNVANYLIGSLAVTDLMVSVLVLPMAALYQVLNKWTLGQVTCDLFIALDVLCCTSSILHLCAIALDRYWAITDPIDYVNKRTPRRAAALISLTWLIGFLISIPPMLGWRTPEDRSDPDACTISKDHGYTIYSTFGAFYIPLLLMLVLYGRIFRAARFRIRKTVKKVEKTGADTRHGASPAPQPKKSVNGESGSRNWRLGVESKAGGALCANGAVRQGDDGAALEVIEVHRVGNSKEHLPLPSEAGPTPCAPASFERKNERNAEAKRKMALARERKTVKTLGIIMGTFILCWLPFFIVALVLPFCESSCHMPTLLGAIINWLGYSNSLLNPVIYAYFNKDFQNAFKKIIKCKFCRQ
Outline: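 CHO-cell membranes with human 5-HT1A were incubated with 0.25 nmol/L [3H]8-OH-DPAT (final) for 60 min at 27 °C. Buffer: 50 mM Tris-HCl, 10 mM MgSO4, 0.5 mM EDTA, 0.1% ascorbic acid, pH 7.4. Compound came from 270 μmol/L DMSO stock, diluted in buffer. Filtration was through GF/C presoaked in 0.3% polyethyleneimine, with two cold Tris washes. Run in duplicate or triplicate; percent inhibition of binding calculated.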

[6] = target: T3, 5-hydroxytryptamine receptor 3A (Homo sapiens, UniProt P46098); assay: Binding affinity to human 5HT3 receptor
T3 sequence (P46098 whole entry): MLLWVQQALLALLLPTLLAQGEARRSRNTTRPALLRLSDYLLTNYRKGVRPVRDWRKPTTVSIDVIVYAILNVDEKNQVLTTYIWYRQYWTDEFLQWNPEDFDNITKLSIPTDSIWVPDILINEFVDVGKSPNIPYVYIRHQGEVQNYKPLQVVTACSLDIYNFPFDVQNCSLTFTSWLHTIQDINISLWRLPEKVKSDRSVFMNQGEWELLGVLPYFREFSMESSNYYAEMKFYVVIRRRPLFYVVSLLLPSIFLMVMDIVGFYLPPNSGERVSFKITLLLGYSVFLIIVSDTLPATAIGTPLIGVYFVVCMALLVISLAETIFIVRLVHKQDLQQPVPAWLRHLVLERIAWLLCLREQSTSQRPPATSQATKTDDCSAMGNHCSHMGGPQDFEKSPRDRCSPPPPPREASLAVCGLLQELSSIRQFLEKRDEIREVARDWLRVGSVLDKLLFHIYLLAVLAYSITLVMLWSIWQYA
Outline: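 HEK-293 membranes expressing human 5-HT3 were incubated with 0.5 nmol/L [3H]BRL-43694 (final) for 60 min at 25 °C. Buffer: 50 mM Tris-HCl, 5 mM MgCl2, 1 mM EDTA, pH 7.5. Compound came from 270 μmol/L DMSO stock, diluted in buffer. Filtration was through GF/B presoaked in 0.5% polyethyleneimine, with two cold Tris washes. Run in duplicate or triplicate; percent inhibition calculated.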

Rattus norvegicus [7] = assay: Reduction in wrap restraint stress-induced defecation in rat diarrhea-predominant irritable bowel syndrome model at 1 to 10 mg/kg, po administered 1 hr prior to induction of stress; assay type: functional, organism-based
Outline: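 Lightly anesthetized rats had upper bodies wrapped with adhesive tape, then returned to observation cages; feces counted 1 h after wrapping. Compound or vehicle given orally 1 h before restraint; unwrapped animals as normal group. n = 8 per group, mean (SD); Wilcoxon and nonparametric Dunnett's tests.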

Rattus norvegicus [8] = assay: Reduction in wrap restraint stress-induced defecation in WAY-100635-treated rat diarrhea-predominant irritable bowel syndrome model at 0.3 to 3 mg/kg, ip administered 20 mins following addition of 5HT1A receptor antagonist WAY-100635; assay type: functional, organism-based
Outline: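 Rats received saline (with diluted HCl) or WAY-100635 sc; 20 min later compound or vehicle ip. Five minutes after, lightly anesthetized rats were wrapped for 1 h and feces counted. n = 8 per group, mean (SD); Wilcoxon and nonparametric Dunnett's tests.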

Adenosine receptor A1 = Adenosine receptor A1 (Homo sapiens, UniProt P30542); assay: Displacement of [3H]DPCPX from human recombinant adenosine A1 receptor
[9] = target: T1, Adrenergic receptor alpha-2; assay: Displacement of [3H]RX821002 from rat cerebral cortex alpha2 adrenergic receptor; assay type: tissue-based
D(2) dopamine receptor = D(2) dopamine receptor (Homo sapiens, UniProt P14416); assay: Displacement of [3H]spiperone from human recombinant dopamine D2 receptor
[10] = Displacement of [3H]GABA from rat cerebral cortex GABA(A) receptor; assay type: tissue-based
Histamine H1 receptor = Histamine H1 receptor (Homo sapiens, UniProt P35367); assay: Displacement of [3H]pyrilamine from human recombinant histamine H1 receptor
Substance-K receptor = Substance-K receptor (Homo sapiens, UniProt P21452); assay: Displacement of [125I]NKA from human recombinant NK2 receptor
Neuromedin-K receptor = Neuromedin-K receptor (Homo sapiens, UniProt P29371); assay: Displacement of [3H]SR142801 from human recombinant NK3 receptor
Mu-type opioid receptor = Mu-type opioid receptor (Homo sapiens, UniProt P35372); assay: Displacement of [3H]DAMGO from human recombinant mu opioid receptor
[11] = target: T2, 5-hydroxytryptamine receptor 1A; assay: Displacement of 8-hydroxy-[3H]DPAT from human recombinant 5HT1A receptor
[12] = target: 5-hydroxytryptamine receptor 1B (Rattus norvegicus, UniProt P28564); assay: Displacement of [125I]CYP from rat cerebral cortex 5HT1B receptor in presence of 30 uM propranolol; assay type: tissue-based
[13] = target: 5-hydroxytryptamine receptor 5A (Homo sapiens, UniProt P47898); assay: Displacement of [3H]LSD from human recombinant 5HT5A receptor
[14] = target: T3, 5-hydroxytryptamine receptor 3A; assay: Displacement of [3H]BRL-43694 from human recombinant 5HT3 receptor
[15] = target: 5-hydroxytryptamine receptor 7 (Homo sapiens, UniProt P34969); assay: Displacement of [3H]LSD from human recombinant 5HT7 receptor
[16] = target: Sodium-dependent dopamine transporter (Homo sapiens, UniProt Q01959); assay: Displacement of [3H]BTCP from human recombinant DAT
Sequence of Sodium-dependent dopamine transporter (Q01959 whole entry): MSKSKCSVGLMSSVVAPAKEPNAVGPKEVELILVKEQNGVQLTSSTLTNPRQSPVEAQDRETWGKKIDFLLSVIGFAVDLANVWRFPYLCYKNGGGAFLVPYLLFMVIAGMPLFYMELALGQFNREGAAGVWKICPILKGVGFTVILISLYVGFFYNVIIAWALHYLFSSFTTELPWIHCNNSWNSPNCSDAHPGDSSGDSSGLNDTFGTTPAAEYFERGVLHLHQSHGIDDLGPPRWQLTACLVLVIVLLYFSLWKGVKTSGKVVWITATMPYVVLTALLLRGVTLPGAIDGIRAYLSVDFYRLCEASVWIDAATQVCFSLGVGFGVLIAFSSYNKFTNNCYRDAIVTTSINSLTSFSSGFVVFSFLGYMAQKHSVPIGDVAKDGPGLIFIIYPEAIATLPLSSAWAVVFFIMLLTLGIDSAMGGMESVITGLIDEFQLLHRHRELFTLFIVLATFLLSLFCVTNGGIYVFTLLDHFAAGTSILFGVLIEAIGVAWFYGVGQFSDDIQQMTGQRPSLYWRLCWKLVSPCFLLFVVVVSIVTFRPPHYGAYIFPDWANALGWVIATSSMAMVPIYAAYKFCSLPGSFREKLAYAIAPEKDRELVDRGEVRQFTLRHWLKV

Sequence of 5-hydroxytryptamine receptor 1B (P28564 whole entry): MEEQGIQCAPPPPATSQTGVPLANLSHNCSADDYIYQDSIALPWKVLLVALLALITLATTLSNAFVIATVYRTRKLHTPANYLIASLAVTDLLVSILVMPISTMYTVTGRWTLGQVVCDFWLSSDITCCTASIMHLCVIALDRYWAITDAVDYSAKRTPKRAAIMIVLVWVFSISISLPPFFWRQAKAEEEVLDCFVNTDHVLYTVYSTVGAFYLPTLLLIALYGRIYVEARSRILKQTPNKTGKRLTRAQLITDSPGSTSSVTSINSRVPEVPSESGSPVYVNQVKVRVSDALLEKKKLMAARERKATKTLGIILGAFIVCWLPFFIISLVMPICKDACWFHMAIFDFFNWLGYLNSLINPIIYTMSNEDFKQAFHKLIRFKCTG
Sequence of Histamine H1 receptor (P35367 whole entry): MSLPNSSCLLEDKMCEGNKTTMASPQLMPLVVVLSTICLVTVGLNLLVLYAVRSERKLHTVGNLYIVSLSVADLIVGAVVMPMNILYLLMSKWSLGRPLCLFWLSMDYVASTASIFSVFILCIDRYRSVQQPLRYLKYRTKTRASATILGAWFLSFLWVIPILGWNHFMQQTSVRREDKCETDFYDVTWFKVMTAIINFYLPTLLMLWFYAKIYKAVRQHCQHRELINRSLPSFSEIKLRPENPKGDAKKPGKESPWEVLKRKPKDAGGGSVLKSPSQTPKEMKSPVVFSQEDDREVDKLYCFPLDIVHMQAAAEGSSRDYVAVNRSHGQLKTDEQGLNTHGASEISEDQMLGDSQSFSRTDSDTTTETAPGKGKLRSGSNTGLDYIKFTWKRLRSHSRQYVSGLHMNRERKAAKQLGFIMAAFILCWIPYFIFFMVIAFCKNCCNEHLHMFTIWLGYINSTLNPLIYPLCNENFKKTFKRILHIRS
Sequence of 5-hydroxytryptamine receptor 5A (P47898 whole entry): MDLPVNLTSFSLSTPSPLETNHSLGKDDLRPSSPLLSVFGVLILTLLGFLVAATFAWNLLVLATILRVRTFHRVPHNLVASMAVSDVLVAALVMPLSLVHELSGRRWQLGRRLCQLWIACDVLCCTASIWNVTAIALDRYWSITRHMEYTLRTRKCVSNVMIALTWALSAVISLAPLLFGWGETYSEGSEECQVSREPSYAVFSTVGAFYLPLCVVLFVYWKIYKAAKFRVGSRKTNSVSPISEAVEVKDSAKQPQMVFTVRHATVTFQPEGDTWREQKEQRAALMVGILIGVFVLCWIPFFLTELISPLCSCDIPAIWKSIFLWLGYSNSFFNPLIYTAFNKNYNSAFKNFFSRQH
Sequence of Mu-type opioid receptor (P35372 whole entry): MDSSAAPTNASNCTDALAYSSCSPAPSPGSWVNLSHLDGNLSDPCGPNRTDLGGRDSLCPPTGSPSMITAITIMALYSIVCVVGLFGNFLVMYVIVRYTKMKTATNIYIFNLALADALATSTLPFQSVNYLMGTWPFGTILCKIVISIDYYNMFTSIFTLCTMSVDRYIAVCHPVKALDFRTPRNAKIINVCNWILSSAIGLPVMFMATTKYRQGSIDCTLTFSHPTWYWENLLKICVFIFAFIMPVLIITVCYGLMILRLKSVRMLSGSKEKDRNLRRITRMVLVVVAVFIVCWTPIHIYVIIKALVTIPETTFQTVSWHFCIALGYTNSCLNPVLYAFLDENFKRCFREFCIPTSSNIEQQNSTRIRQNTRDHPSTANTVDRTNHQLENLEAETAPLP
Sequence of Adenosine receptor A1 (P30542 whole entry): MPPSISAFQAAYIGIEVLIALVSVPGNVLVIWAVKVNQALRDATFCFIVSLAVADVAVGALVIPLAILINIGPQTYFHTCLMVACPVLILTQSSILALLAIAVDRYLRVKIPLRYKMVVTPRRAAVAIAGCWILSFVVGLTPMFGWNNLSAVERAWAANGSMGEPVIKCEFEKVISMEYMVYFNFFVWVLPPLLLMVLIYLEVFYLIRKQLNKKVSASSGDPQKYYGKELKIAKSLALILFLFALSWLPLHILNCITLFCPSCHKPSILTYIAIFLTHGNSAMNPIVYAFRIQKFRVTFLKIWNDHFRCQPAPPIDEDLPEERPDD
Sequence of 5-hydroxytryptamine receptor 7 (P34969 whole entry): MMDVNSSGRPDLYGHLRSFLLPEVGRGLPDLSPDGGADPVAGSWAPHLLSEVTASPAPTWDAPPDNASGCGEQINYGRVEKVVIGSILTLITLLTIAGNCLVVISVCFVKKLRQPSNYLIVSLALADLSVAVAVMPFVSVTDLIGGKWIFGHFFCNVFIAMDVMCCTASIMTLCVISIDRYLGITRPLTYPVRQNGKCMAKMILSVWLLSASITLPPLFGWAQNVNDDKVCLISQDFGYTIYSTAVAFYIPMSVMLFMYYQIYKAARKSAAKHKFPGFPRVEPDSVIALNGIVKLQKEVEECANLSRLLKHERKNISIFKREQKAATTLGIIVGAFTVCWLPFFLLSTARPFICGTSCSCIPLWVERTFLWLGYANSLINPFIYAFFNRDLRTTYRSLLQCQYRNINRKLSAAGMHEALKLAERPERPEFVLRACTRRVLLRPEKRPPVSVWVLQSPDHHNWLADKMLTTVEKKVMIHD
Sequence of Substance-K receptor (P21452 whole entry): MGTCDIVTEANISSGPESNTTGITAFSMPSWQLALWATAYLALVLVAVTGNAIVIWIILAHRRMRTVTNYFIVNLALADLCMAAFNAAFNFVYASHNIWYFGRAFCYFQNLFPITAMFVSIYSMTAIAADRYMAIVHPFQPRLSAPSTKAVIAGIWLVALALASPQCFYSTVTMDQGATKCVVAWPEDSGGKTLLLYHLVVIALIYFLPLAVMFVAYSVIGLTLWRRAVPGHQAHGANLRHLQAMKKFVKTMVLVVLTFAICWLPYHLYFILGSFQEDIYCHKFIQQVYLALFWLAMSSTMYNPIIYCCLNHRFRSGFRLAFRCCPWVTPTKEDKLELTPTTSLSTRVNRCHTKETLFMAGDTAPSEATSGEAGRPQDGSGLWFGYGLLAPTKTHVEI
Sequence of Neuromedin-K receptor (P29371 whole entry): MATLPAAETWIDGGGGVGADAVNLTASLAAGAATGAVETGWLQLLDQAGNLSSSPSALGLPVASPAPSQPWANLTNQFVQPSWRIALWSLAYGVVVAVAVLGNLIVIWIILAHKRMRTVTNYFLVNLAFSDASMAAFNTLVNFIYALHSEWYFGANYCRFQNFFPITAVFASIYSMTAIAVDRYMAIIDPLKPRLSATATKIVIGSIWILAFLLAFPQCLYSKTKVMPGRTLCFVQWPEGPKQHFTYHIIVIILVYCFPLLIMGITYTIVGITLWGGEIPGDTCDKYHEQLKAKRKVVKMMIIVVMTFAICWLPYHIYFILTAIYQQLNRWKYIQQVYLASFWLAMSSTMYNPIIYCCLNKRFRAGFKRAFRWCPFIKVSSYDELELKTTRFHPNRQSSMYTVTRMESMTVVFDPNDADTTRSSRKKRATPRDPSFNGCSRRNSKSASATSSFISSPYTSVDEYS
Sequence of D(2) dopamine receptor (P14416 whole entry): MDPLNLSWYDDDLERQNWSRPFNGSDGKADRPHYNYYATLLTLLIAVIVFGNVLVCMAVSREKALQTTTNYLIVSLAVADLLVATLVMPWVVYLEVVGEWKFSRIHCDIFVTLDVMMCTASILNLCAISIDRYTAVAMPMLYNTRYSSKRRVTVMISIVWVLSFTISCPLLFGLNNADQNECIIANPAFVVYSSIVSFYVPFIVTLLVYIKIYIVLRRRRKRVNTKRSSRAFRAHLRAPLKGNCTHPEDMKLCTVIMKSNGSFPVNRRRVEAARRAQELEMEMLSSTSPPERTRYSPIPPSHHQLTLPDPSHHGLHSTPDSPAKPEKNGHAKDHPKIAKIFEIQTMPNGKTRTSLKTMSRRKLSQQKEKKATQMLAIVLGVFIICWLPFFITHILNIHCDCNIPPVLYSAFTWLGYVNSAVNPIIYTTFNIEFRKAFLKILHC

## Nn1c(CCCCN2CCN(c3ccc4ccccc4n3)CC2)nc2c(c1=O)CCCC2
[1]
  concentration at 4 h: 70.2 nM
Rattus norvegicus [2]
  Activity: Active
Rattus norvegicus [3]
  inhibition in vivo at 0.01 mg/kg: ≤ 64%
[4]
  IC50: > 0.1 µM
[5]
  pKi: 9.15
[6]
  pKi: 8.33
Rattus norvegicus [7]
  inhibition: Active
Rattus norvegicus [8]
  inhibition: inactive
Adenosine receptor A1
  pIC50: < 6.00
[9]
  IC50: > 1 ×10⁻⁶ mol/L
D(2) dopamine receptor
  pIC50: < 6.00
[10]
  pIC50: < 6.00
Histamine H1 receptor
  pIC50: 6.00
Substance-K receptor
  pIC50: < 6.00
Neuromedin-K receptor
  pIC50: < 6.00
Mu-type opioid receptor
  pIC50: < 6.00
[11]
  pIC50: < 8.87
[12]
  pIC50: < 6.00
[13]
  pIC50: < 6.00
[14]
  pIC50: < 8.05
[15]
  pIC50: 6.00
[16]
  pIC50: < 6.00
